Results published in the array DNA melting data of Ke et al. (doi:10.1101/2024.01.08.574731).

Experiments:
[1] = folding enthalpy; higher = less favourable; fluorescence melt of hairpins on a sequencing array, two-state fit; conditions: sodium 0.088 M
Procedure, shortened: (§1)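 Folding enthalpy and melting temperature were estimated with bootstrapped two-state fits and combined across four replicates by inverse-variance weighting, with fitted temperatures raised by 9.35 °C to match UV melts. The data were Cy3 fluorescence of library hairpins, with annealed Cy3 and quencher oligos, on a sequenced MiSeq flow cell in 50 mM Na-HEPES pH 8.0, 25 mM NaCl, imaged in 2.5 °C steps up to 60 °C and normalised to pre-quench Cy3 and control constructs.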

[2] = melting temperature; fluorescence melt of hairpins on a sequencing array, two-state fit, raised by 9.35 °C to match UV melts; conditions: sodium 0.088 M
Procedure, shortened: as §1

Sequence | folding enthalpy [1] [kcal/mol] | Tm [2] [°C]
GGGGCAGGAAACTGTCCC (((.(((....))).))) | -39.4 | 61.3
GGGGCCGAAAGGCAACCC ((((((....)))..))) | -15 | 57.3
GGGGCCGAAAGGCAGCCC ((((((....)))..))) | -14.6 | 54
GGGGCCTCGAAAGAGCCC (((..(((....)))))) | -23.8 | 56.8
GGGGCTGGAAACAGTCCC (((.(((....))).))) | -50.6 | 59.1
GGGGGAGGAAACTCCCTC (.(((((....))))).) | -19.3 | 54.6
GGGGGAGGAAACTCCTCC ((.((((....)))).)) | -22 | 53.4
GGGGGTACGAAAGTACCC (((..(((....)))))) | -8.56 | 63.4
GGGGGTCGAAAGACACCC (((.(((....))).))) | -35.5 | 67.4
GGGGGTGGAAACGCCCTC (.(((.(....).))).) | -28 | 59.5
GGGGGTGGAAACGCCTCC ((.((.(....).)).)) | -23.7 | 49.7
GGGGGTGGAAACGTCCCC ((((..(....)..)))) | -26.2 | 48.7
GGGGTAGGAAACTATCCC (((.(((....))).))) | -38.4 | 48.9
GGGGTAGGAAACTGCCTC (.((.((....)).)).) | -25.1 | 38
GGGGTCCGAAAGGATCCC (((.(((....))).))) | -36 | 67.9
GGGGTCGAAAGACATCCC ((((((....)))..))) | -17.1 | 46.5
GGGGTCGAAAGACCTCCC ((((((....)))..))) | -11.7 | 51.4
GGGGTCGAAAGACTGCCC ((((((....)))..))) | -16.2 | 41.5
GGGGTGCCGAAAGGCCCC (((..(((....)))))) | -14.6 | 65
GGGGTGGCGAAAGCCCCC (((..(((....)))))) | -14.2 | 62.9
GGGGTTGAAAAACCCC ((((((....)))))) | -34.5 | 66.7
GGGGTTGGAAACAACCTC (.(((((....))))).) | -31.5 | 52.5
GGGTAAACGAAAGTTCCC (((..(((....)))))) | -20.7 | 39.8

Sequence | folding enthalpy [1] [kcal/mol] | Tm [2] [°C]
GGGTAACGAAAGTTTCCC (((.(((....))).))) | -43 | 50.3
GGGTAAGAAATTACCC ((((((....)))))) | -27.4 | 50.9
GGGTAATCGAAAGATCCC (((..(((....)))))) | -25 | 35.9
GGGTACCGAAAGGTGCCC (((.(((....))).))) | -29.2 | 68.7
GGGTACGAAAGTAAGCCC ((((((....)))..))) | -20.7 | 40.7
GGGTAGCGAAAGCTGCCC (((.(((....))).))) | -33.5 | 69.2
GGGTAGGCGAAAGCCCCC (((..(((....)))))) | -16.9 | 53
GGGTAGGGAAACCTACTC (.(((((....))))).) | -18.7 | 44.6
GGGTAGGGAAACCTGCTC (.(.(((....))).).) | -14.8 | 36.5
GGGTAGGGAAACCTGTCC ((..(((....)))..)) | -17.2 | 32.3
GGGTAGGGAAACTTGCCC (((.(.(....).).))) | -20.4 | 35.6
GGGTATCGAAAGATCCC (((.(((....)))))) | -30.6 | 49.7
GGGTATGGAAACGTACTC (.(((.(....).))).) | -13.4 | 30.7
GGGTCAACGAAAGTTCCC (((..(((....)))))) | -18.8 | 34.7
GGGTCAGCGAAAGCTCCC (((..(((....)))))) | -17.7 | 42.7
GGGTCCACGAAAGTGCCC (((..(((....)))))) | -17.9 | 40.8
GGGTCCGAAAGGAGCCC ((((((....))).))) | -15.6 | 68.5
GGGTCCGAAAGGAGTCCC ((((((....)))..))) | -19.6 | 46.5
GGGTCCTCGAAAGAGCCC (((..(((....)))))) | -15.3 | 40
GGGTCGGGAAACCGGCTC (.(.(((....))).).) | -21.1 | 47.9
GGGTCGGGAAACCGGTCC ((..(((....)))..)) | -28.5 | 47.2
GGGTCTCGAAAGAGCCCC (((.(((....))).))) | -37.9 | 57.4
GGGTCTGGAAACAGACTC (.(((((....))))).) | -21.9 | 52

Sequence | folding enthalpy [1] [kcal/mol] | Tm [2] [°C]
GGGTCTGGAAACGGACCC (((((.(....).))))) | -51.6 | 59.3
GGGTGACGAAAGTCTCCC (((.(((....))).))) | -36.2 | 60.3
GGGTGAGCGAAAGCTCCC (((..(((....)))))) | -12.6 | 49.1
GGGTGCCGAAAGGCCCC (((.(((....)))))) | -21.8 | 67.2
GGGTGCCGAAAGGCCCCC (((.(((....))).))) | -15.6 | 66.8
GGGTGCGAAAGCACTCCC ((((((....)))..))) | -10.4 | 53.5
GGGTGCGAAAGCATGCCC ((((((....)))..))) | -15.7 | 49.6
GGGTGCGGAAACACACCC (((((.(....).))))) | -37.6 | 54.8
GGGTGCGGAAACGCACTC (.(((((....))))).) | -12 | 59.4
GGGTGCGGAAACGCGTCC ((..(((....)))..)) | -19.7 | 50.9
GGGTGGGCGAAAGCCCCC (((..(((....)))))) | -12 | 54.5
GGGTGGGGAAACCCATCC ((.((((....)))).)) | -34.7 | 54.2
GGGTGTCCGAAAGGACCC (((..(((....)))))) | -14 | 55
GGGTGTGGAAACACGCCC (((.(((....))).))) | -39.6 | 62.5
GGGTGTGGAAACGCACCC (((((.(....).))))) | -45.2 | 60
GGGTTAGGAAACTAATCC ((.((((....)))).)) | -35.1 | 42.7
GGGTTCCCGAAAGGGCCC (((..(((....)))))) | -18.6 | 47.7
GGGTTCCGAAAGGACCCC (((.(((....))).))) | -39.5 | 58.1
GGGTTCCGAAAGGAGCCC (((.(((....))).))) | -39.8 | 67.1
GGGTTCGAAAGAAACCCC ((((((....)))..))) | -18.5 | 52.5
GGGTTCGAAAGAAGTCCC ((((((....)))..))) | -20.2 | 32.7
GGGTTCGAAAGAATACCC ((((((....)))..))) | -24.9 | 40.5
GGGTTCGAAAGAATCCC ((((((....))).))) | -29 | 52

Sequence | folding enthalpy [1] [kcal/mol] | Tm [2] [°C]
GGGTTCGGAAACGAGCCC (((.(((....))).))) | -57.9 | 58.1
GGGTTCGGAAACGGACCC ((((.((....)).)))) | -46.2 | 59.6
GGGTTGGAAACAACCC ((((((....)))))) | -38.2 | 64.7
GGGTTGGGAAACCAACCC (((((((....))))))) | -32.3 | 69.3
GGGTTGGGAAACTAGCCC (((.(.(....).).))) | -21.4 | 42
GGGTTGGGAAACTGACCC ((((..(....)..)))) | -26.5 | 45.1
GGGTTTCGAAAGAATCCC (((.(((....))).))) | -36.6 | 50.1
GGGTTTGAAAAAACCC ((((((....)))))) | -40 | 58.4
GGGTTTGGAAACAAACTC (.(((((....))))).) | -29.8 | 46.6
GGTAAAGAAATTTACC ((((((....)))))) | -26 | 40.1
GGTAAAGGAAACTTTGCC ((.((((....)))).)) | -28.6 | 42.6
GGTAACCCGAAAGGGACC (((..(((....)))))) | -14.9 | 36.5
GGTAACCGAAAGGTCACC (((.(((....))).))) | -25 | 48.2
GGTAACGAAAGTTAACC ((((((....))).))) | -18.2 | 45.3
GGTAACGAAAGTTCACC ((((((....))).))) | -21.2 | 38.3
GGTAACGAAAGTTTAACC ((((((....)))..))) | -15.7 | 33.8
GGTAACGGAAACGTTACC (((((((....))))))) | -45.6 | 63.2
GGTAAGCCGAAAGGCACC (((..(((....)))))) | -15.4 | 42
GGTAATCGAAAGATCACC (((.(((....))).))) | -25.6 | 39.2
GGTACACGAAAGTGCACC (((.(((....))).))) | -33.9 | 52.3
GGTACAGGAAACTGTGCC ((.((((....)))).)) | -31.8 | 52.6
GGTACATCGAAAGATACC (((..(((....)))))) | -11.5 | 29.7
